According to ChEMBL document CHEMBL4368903, “Identification of GSK3186899/DDD853651 as a Preclinical Development Candidate for the Treatment of Visceral Leishmaniasis” (J Med Chem, 2019):
In brackets after ≈: the same amount, converted by molar mass.

Key:
[1] = test system: Leishmania donovani; experiment: Antileishmanial activity against Leishmania donovani […] in human THP1 cells by intramacrophage assay; assay type: functional, organism-based; conditions: for EC50: Leishmania donovani, THP-1
[2] = Kinetic aqueous solubility of the compound in phosphate buffer at pH 7.4 by CLND assay; assay type: physicochemical; conditions: for solubility kinetic: phosphate buffer, read-out: Kinetic_solubility; for Kinetic_solubility: buffer
In short: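 From 10 mM DMSO stock diluted 1:20 into pH 7.4 PBS, equilibrated 1 h at RT, filtered. Filtrate quantified by calibrated flow-injection CLND. Dynamic range 1–500 μM.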

[3] = Lipophilicity, log D of the compound at pH 7.4 assessed as chromatographic hydrophobicity index; assay type: physicochemical; conditions: buffer
In short: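 Reversed-phase C18 HPLC with fast acetonitrile gradient. CHI taken from gradient retention time via a calibration line of standards. ChromLogD = 0.0857 × CHI − 2.00.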

[4] = Solubility of compound in fasted simulated intestinal fluid at 1 mg after 4 hrs by HPLC-UV analysis; assay type: physicochemical; conditions: for solubility at 4 h: fasted simulated intestinal fluid; for solubility: 4 h
In short: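 1 mg solid shaken in 1 mL FaSSIF (3 mM sodium taurocholate, 0.75 mM lecithin, phosphate buffer pH 6.5) at 900 rpm for 4 h at room temperature, then filtered. Supernatant quantified by HPLC-UV against single-point DMSO calibration. Range 1–1000 μg/mL.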

[5] = Dissociation constant, pKa of the compound by UV-spectroscopy; assay type: physicochemical
In short: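 Sirius T3 acid–base titration with UV read-out: 5 μL of 10 mM sample, absorbance over 54 pH values in about 5 min. Methanol cosolvent with Yasuda–Shedlovsky extrapolation used when precipitation occurred.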

[6] = test system: THP-1; experiment: Cytotoxicity against human THP1 cells; assay type: cell-based
[7] = Intrinsic clearance in CD1 mouse liver microsomes at 0.5 uM after 3 to 30 mins in presence of NADPH by UPLC-MS/MS analysis; assay type: ADME, Microsome
In short: (§1)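 0.5 μM compound with female CD1 mouse or human liver microsomes, started with excess NADPH in 50 mM potassium phosphate pH 7.4. Aliquots at 0, 3, 6, 9, 15 and 30 min quenched in acetonitrile with internal standard. UPLC-MS/MS; rate constant from exponential decay of compound/IS ratio. Verapamil as positive control.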

[8] = test system: HepG2; experiment: Cytotoxicity against human HepG2 cells; assay type: cell-based
[9] = Intrinsic clearance in human liver microsomes at 0.5 uM after 3 to 30 mins in presence of NADPH by UPLC-MS/MS analysis; assay type: ADME, Microsome; in short: as §1
[10] = test system: Leishmania donovani; experiment: Antileishmanial activity against Leishmania donovani axenic amastigote; assay type: functional, organism-based

| Structure (SMILES) | EC50 [1] | solubility kinetic [2] | chromatographic logD [3] | solubility at 4 h [4] | also measured |
| --- | --- | --- | --- | --- | --- |
| O=S(=O)(CCC(F)(F)F)N[C@H]1CC[C@H](Nc2ncc3c(N4CCCCC4)n[nH]c3n2)CC1 | 1.58 µM | 46 µM (≈ 21.9 µg/mL) | 4.4 | – | – |
| O=S(=O)(CCC(F)(F)F)N[C@H]1CC[C@H](Nc2ncc3c(N4CCNCC4)n[nH]c3n2)CC1 | 31.6 µM | 346 µM (≈ 165 µg/mL) | 1.6 | – | – |
| COc1nc(N[C@H]2CC[C@H](NS(=O)(=O)CCC(F)(F)F)CC2)nc2[nH]nc(N3CCOCC3)c12 | 1.26 µM | 311 µM (≈ 158 µg/mL) | – | 0.053 mg/mL (≈ 104 µM) | – |
| CC1COCCN1c1n[nH]c2nc(N[C@H]3CC[C@H](NS(=O)(=O)CCC(F)(F)F)CC3)ncc12 (stereo in doubt; 37) | 2 µM | – | – | – | Kinetic_solubility [2]: >= 292 uM; solubility [4]: 0.118 mg/mL (≈ 240 µM) |
| CC1COCCN1c1n[nH]c2nc(N[C@H]3CC[C@H](NS(=O)(=O)CCC(F)(F)F)CC3)ncc12 (stereo in doubt; 36) | – | ≥ 310 µM | – | 0.088 mg/mL (≈ 179 µM) | pEC50 [1]: 5.6 |
| O=S(=O)(CCC(F)(F)F)N[C@H]1CC[C@H](Nc2ncc3c(-c4cncnc4)n[nH]c3n2)CC1 | 6.31 µM | 11 µM (≈ 5.18 µg/mL) | 3 | – | – |
| O=S(=O)(CCC(F)(F)F)N[C@H]1CC[C@H](Nc2ncc3c(N4CCOCC4)n[nH]c3n2)CC1 | 3.16 µM | 259 µM (≈ 124 µg/mL) | 3 | 0.007 mg/mL (≈ 14.7 µM) | pKa [5]: 3.7 |
| O=S(=O)(CCC(F)(F)F)N[C@H]1CC[C@H](Nc2ncc3c(C4CCOCC4)n[nH]c3n2)CC1 | 3.16 µM | 35 µM (≈ 16.7 µg/mL) | 3.2 | – | – |
| COc1nc(N[C@H]2CC[C@H](NS(=O)(=O)CC3CCCO3)CC2)nc2[nH]nc(N3CCOCC3)c12 (stereo in doubt; 34) | – | 412 µM (≈ 204 µg/mL) | – | 0.283 mg/mL (≈ 571 µM) | pEC50 [1]: 5.4 |
| COc1nc(N[C@H]2CC[C@H](NS(=O)(=O)CC3CCCO3)CC2)nc2[nH]nc(N3CCOCC3)c12 (stereo in doubt; 35) | 6.31 µM | – | – | – | Kinetic_solubility [2]: 421 µM; solubility [4]: 0.208 mg/mL (≈ 420 µM) |
| C[C@@H]1CN(c2n[nH]c3nc(N[C@H]4CC[C@H](NS(=O)(=O)CCC(F)(F)F)CC4)ncc23)CCO1 | 5.01 µM | 52 µM (≈ 25.6 µg/mL) | – | 0.023 mg/mL (≈ 46.8 µM) | – |
| CC(C)Cc1n[nH]c2nc(N[C@H]3CC[C@H](NC(=O)Cc4ccccc4)CC3)ncc12 | > 50.1 µM | – | – | – | EC50 [6]: > 50.1 µM; CLH [7]: 9.5 mL/min/g; EC50 [8]: 50.1 µM; CLH [9]: 1.9 mL/min/g |
| O=S(=O)(CCC(F)(F)F)N[C@H]1CC[C@H](Nc2ncc3c(N4CCCC4)n[nH]c3n2)CC1 | 2 µM | 12 µM (≈ 5.54 µg/mL) | 4 | – | – |
| CC(C)CC(=O)c1sc(NC2CCCCC2)nc1N | – | – | – | – | EC50 [10]: 50.1 µM |
